Measurements taken from ChEMBL document CHEMBL1140035, “4"-Benzoylureido-TSAO derivatives as potent and selective non-nucleoside HCMV inhibitors. Structure-activity relationship and mechanism of antiviral action” (J Med Chem, 2008).
≈ marks a conversion by molar mass, not a printed value. Calls of active or inactive are those of the source. The rule behind the calls is not given here.

Assays:
Human betaherpesvirus 5 [1] = assay: Antiviral activity against HCMV Davis in HEL cells assessed as reduction of virus-induced cytopathogenicity after 7 days; assay type: functional, organism-based; details: Human betaherpesvirus 5, Davis, 168 h
In short: (§1)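 Confluent HEL fibroblasts were infected with strain AD-169 or Davis at 100 PFU/well. After 2 h, residual virus was removed and medium with serial compound concentrations was added, in duplicate. Plates were held 7 days at 37 °C, fixed with ethanol, and scored microscopically for virus-induced cytopathicity. EC50 is the concentration reducing cytopathicity by 50%.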

Human betaherpesvirus 5 [2] = assay: Antiviral activity against HCMV AD169 in HEL cells assessed as reduction of virus-induced cytopathogenicity after 7 days; assay type: functional, organism-based; details: Human betaherpesvirus 5, AD169, HEL, 168 h; in short: as §1
[3] = Cytotoxicity against HEL cells assessed as alteration in cell morphology after 3 days; assay type: cell-based; details: human
In short: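 Minimum cytotoxic concentration: the lowest compound concentration causing a microscopically detectable alteration of HEL cell morphology.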

[4] = Cytotoxicity against HEL cells assessed as reduction in cell growth after 3 days; assay type: cell-based; details: human
In short: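 HEL cells were seeded at 5 × 10³ cells/well and allowed to proliferate for 24 h. Compound-containing medium was then added at several concentrations for 3 days at 37 °C. Cells were counted with a Coulter counter. CC50, the concentration reducing cell growth by 50% versus untreated controls, was read from plots of cell number (% of control) against concentration.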

Human betaherpesvirus 5 [5] = assay: Antiviral activity against HCMV in HEL cells assessed as reduction of virus-induced cytopathogenicity administered at 56 hrs post infection; assay type: functional, organism-based
In short: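 Time-of-addition: confluent HEL cultures were infected with about 100 PFU/well of HCMV Davis. Compound dilutions were added at 0 h or at later time points post infection, with one plate set per time point. Seven days after infection, plates were ethanol-fixed and Giemsa-stained. Antiviral effect was scored microscopically and EC50 calculated.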

Human betaherpesvirus 5 [6] = assay: Antiviral activity against foscarnet-resistant HCMV with DNA polymerase mutant in HEL cells assessed as reduction of virus-induced cytopathogenicity; assay type: functional, organism-based; details: Human betaherpesvirus 5, HEL
In short: (§2)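 Resistant mutants raised in vitro by serial passage of HCMV AD-169 under rising drug concentrations. Confluent HEL fibroblasts infected at 100 PFU/well for 2 h, then the inoculum was removed. Cells were kept with serial compound concentrations in duplicate for 7 days at 37 °C. After ethanol fixation, cytopathicity was scored microscopically. EC50 is the concentration halving virus-induced cytopathicity.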

Human betaherpesvirus 5 [7] = assay: Antiviral activity against HCMV 521 with […] and DNA polymerase mutation in HEL cells assessed as reduction of virus-induced cytopathogenicity; assay type: functional, organism-based; details: Human betaherpesvirus 5, HEL
In short: (§3)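 Drug-resistant HCMV clinical isolates from immunocompromised patients, carrying UL97 and/or DNA polymerase mutations. Confluent HEL fibroblasts infected at 100 PFU/well for 2 h, then residual virus was removed. Medium with serial compound concentrations added in duplicate for 7 days at 37 °C. After ethanol fixation, cytopathicity was scored microscopically. EC50 is the concentration reducing cytopathicity by 50%.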

Human betaherpesvirus 5 [8] = assay: Antiviral activity against HCMV 530 with […] and DNA polymerase mutation in HEL cells assessed as reduction of virus-induced cytopathogenicity; assay type: functional, organism-based; details: Human betaherpesvirus 5, HEL; in short: as §3
Human betaherpesvirus 5 [9] = assay: Antiviral activity against HCMV 6 with […] mutation in HEL cells assessed as reduction of virus-induced cytopathogenicity; assay type: functional, organism-based; details: Human betaherpesvirus 5, HEL; in short: as §3
Human betaherpesvirus 5 [10] = assay: Antiviral activity against (S)-3-hydroxy-2-phosphonomethoxypropyl adenine-resistant HCMV with DNA polymerase mutant in HEL cells assessed as reduction of virus-induced cytopathogenicity; assay type: functional, organism-based; details: Human betaherpesvirus 5, HEL; in short: as §2
Human betaherpesvirus 5 [11] = assay: Antiviral activity against (S)-3-hydroxy-2-phosphonomethoxypropyl cytosine-resistant HCMV with DNA polymerase mutant in HEL cells assessed as reduction of virus-induced cytopathogenicity; assay type: functional, organism-based; details: Human betaherpesvirus 5, HEL; in short: as §2
Human betaherpesvirus 5 [12] = assay: Antiviral activity against acyclovir-resistant HCMV with DNA polymerase mutant in HEL cells assessed as reduction of virus-induced cytopathogenicity; assay type: functional, organism-based; details: Human betaherpesvirus 5, HEL; in short: as §2
Human betaherpesvirus 5 [13] = assay: Antiviral activity against ganciclovir-resistant HCMV with DNA polymerase mutant in HEL cells assessed as reduction of virus-induced cytopathogenicity; assay type: functional, organism-based; details: Human betaherpesvirus 5, HEL; in short: as §2

Row | EC50 (Human betaherpesvirus 5 [1]) [nM] | EC50 (Human betaherpesvirus 5 [2]) [µM] | SMILES | MCC at 72 h [3] [µM] | CC50 at 72 h [4] [µM] | Activity (Human betaherpesvirus 5 [5]) | EC50 (Human betaherpesvirus 5 [6]) [µg/mL] | EC50 (Human betaherpesvirus 5 [7]) [µg/mL] | EC50 (Human betaherpesvirus 5 [8]) [µg/mL] | EC50 (Human betaherpesvirus 5 [9]) [µg/mL] | EC50 (Human betaherpesvirus 5 [10]) [µg/mL] | EC50 (Human betaherpesvirus 5 [11]) [µg/mL] | EC50 (Human betaherpesvirus 5 [12]) [µg/mL] | EC50 (Human betaherpesvirus 5 [13]) [µg/mL]
1 | 2800 | 2.3 | CCOC(=O)NC(=O)NC1=CS(=O)(=O)O[C@@]12[C@@H](CO[Si](C)(C)C(C)(C)C)O[C@@H](n1cc(C)c(=O)n(C)c1=O)[C@@H]2O[Si](C)(C)C(C)(C)C | 10 | 14 | – | – | – | – | – | – | – | – | –
2 | > 100000 | > 100 | CC(C)(C)[Si](C)(C)OCCC1(CO[Si](C)(C)C(C)(C)C)OS(=O)(=O)C=C1NC(=O)NC(=O)c1ccccc1 (stereo not given) | > 100 | > 100 | – | – | – | – | – | – | – | – | –
3 | 2400 | 11 | Cc1cn([C@@H]2O[C@H](CO[Si](C)(C)C(C)(C)C)[C@@]3(OS(=O)(=O)C=C3NC(=O)NC(=O)c3ccccc3)[C@H]2O[Si](C)(C)C(C)(C)C)c(=O)n(C)c1=O | ≥ 80 | > 200 | inactive | – | – | – | – | – | – | – | –
4 | > 100000 | > 100 | CC(=O)O[C@H]1[C@H](n2cc(C)c(=O)n(C)c2=O)O[C@H](COC(=O)c2ccccc2)[C@@]12OS(=O)(=O)C=C2NC(=O)NC(=O)c1ccccc1 | > 100 | > 100 | – | – | – | – | – | – | – | – | –
5 | 380 | ≥ 0.14 | Cc1cn([C@@H]2O[C@H](CO[Si](C)(C)C(C)(C)C)[C@@]3(OS(=O)(=O)C=C3NC(=O)Nc3ccccc3)[C@H]2O[Si](C)(C)C(C)(C)C)c(=O)n(C)c1=O | 1.4 | 1.3 | – | – | – | – | – | – | – | – | –
6 | – | – | Nc1nc(N)c2ncn(CCOCP(=O)(O)O)c2n1 [PMEDAP] | – | – | – | 44 (≈ 153 µM) | 6.7 (≈ 23.2 µM) | 12 (≈ 41.6 µM) | 26 (≈ 90.2 µM) | 2.8 (≈ 9.72 µM) | 5.2 (≈ 18 µM) | 38 (≈ 132 µM) | 1.6 (≈ 5.55 µM)
7 | 3900 | 12.1 | Cc1cn([C@@H]2O[C@H](CO[Si](C)(C)C(C)(C)C)[C@@]3(OS(=O)(=O)C=C3NC(=O)NC(=O)c3ccccc3)[C@H]2O[Si](C)(C)C(C)(C)C(C)C)c(=O)n(C)c1=O | ≥ 100 | ≥ 100 | – | – | – | – | – | – | – | – | –
8 | – | – | Nc1nc2c(ncn2COCCO)c(=O)[nH]1 [ACYCLOVIR] | – | – | – | 173 (≈ 768 µM) | 7.7 (≈ 34.2 µM) | 22 (≈ 97.7 µM) | 91 (≈ 404 µM) | 7.9 (≈ 35.1 µM) | 12 (≈ 53.3 µM) | 130 (≈ 577 µM) | 4.8 (≈ 21.3 µM)
9 | > 100000 | > 100 | Cc1cn([C@@H]2O[C@H](CO)[C@@]3(OS(=O)(=O)C=C3NC(=O)NC(=O)c3ccccc3)[C@H]2O)c(=O)n(C)c1=O | 100 | > 50 | – | – | – | – | – | – | – | – | –
10 | – | – | Nc1ccn(C[C@@H](CO)OCP(=O)(O)O)c(=O)n1.O.O [CIDOFOVIR] | – | – | – | 0.1 | 0.79 | 0.62 | 0.49 | 3.1 | 2.2 | 0.069 | 0.59
11 | > 3200 | > 3.2 | CCOC(=O)CNC(=O)NC1=CS(=O)(=O)O[C@@]12[C@@H](CO[Si](C)(C)C(C)(C)C)O[C@@H](n1cc(C)c(=O)n(C)c1=O)[C@@H]2O[Si](C)(C)C(C)(C)C | 16 | 13 | – | – | – | – | – | – | – | – | –
12 | – | – | Nc1ncnc2c1ncn2C[C@@H](CO)OCP(=O)(O)O | – | – | – | 0.11 (≈ 0.363 µM) | 2.3 (≈ 7.59 µM) | 1.2 (≈ 3.96 µM) | 0.91 (≈ 3 µM) | 6.2 (≈ 20.4 µM) | 3.3 (≈ 10.9 µM) | 0.081 (≈ 0.267 µM) | 2 (≈ 6.6 µM)
13 | 2000 | > 3.2 | Cc1cn([C@@H]2O[C@H](CO[Si](C)(C)C(C)(C)C)[C@@]3(OS(=O)(=O)C=C3NC(N)=O)[C@H]2O[Si](C)(C)C(C)(C)C)c(=O)n(C)c1=O | 16 | 11 | – | – | – | – | – | – | – | – | –
14 | > 10000 | 15 | Cc1cn([C@@H]2O[C@H](CO[Si](C)(C)C(C)(C)C)[C@@]3(OS(=O)(=O)C=C3NC(=O)N(C(=O)Nc3ccccc3)c3ccccc3)[C@H]2O[Si](C)(C)C(C)(C)C)c(=O)n(C)c1=O | 46 | 13 | – | – | – | – | – | – | – | – | –
15 | > 20000 | > 20 | CC(=O)N[C@@H]1O[C@H](CO[Si](C)(C)C(C)(C)C)[C@@]2(OS(=O)(=O)C=C2NC(=O)NC(=O)c2ccccc2)[C@H]1O[Si](C)(C)C(C)(C)C | 100 | > 100 | – | – | – | – | – | – | – | – | –
16 | > 50000 | > 50 | Cc1cn([C@@H]2O[C@H](COCc3ccccc3)[C@@]3(OS(=O)(=O)C=C3NC(=O)NC(=O)c3ccccc3)[C@H]2O[Si](C)(C)C(C)(C)C)c(=O)n(C)c1=O | > 50 | > 50 | – | – | – | – | – | – | – | – | –
17 | > 4000 | > 4 | Cc1cn([C@@H]2O[C@H](CO)[C@@]3(OS(=O)(=O)C=C3NC(=O)NC(=O)c3ccccc3)[C@H]2O[Si](C)(C)C(C)(C)C)c(=O)n(C)c1=O | 20 | 16 | – | – | – | – | – | – | – | – | –
18 | > 100000 | > 100 | Cc1cn([C@@H]2O[C@H](COC(=O)c3ccccc3)[C@@]3(OS(=O)(=O)C=C3NC(=O)NC(=O)c3ccccc3)[C@H]2O)c(=O)n(C)c1=O | > 100 | > 100 | – | – | – | – | – | – | – | – | –
19 | 2200 | 2.2 | Cc1cn([C@@H]2O[C@H](COC(=O)c3ccccc3)[C@@]3(OS(=O)(=O)C=C3NC(=O)NC(=O)c3ccccc3)[C@H]2O[Si](C)(C)C(C)(C)C)c(=O)n(C)c1=O | ≥ 5 | 100 | – | – | – | – | – | – | – | – | –
20 | > 100000 | > 100 | Cc1cn([C@@H]2O[C@H](CO[Si](C)(C)C(C)(C)C)[C@@]3(OS(=O)(=O)C=C3NC(=O)NC(=O)c3ccccc3)[C@H]2O)c(=O)n(C)c1=O | > 100 | 22 | – | – | – | – | – | – | – | – | –
21 | 2000 | 1.8 | CCNC(=O)NC1=CS(=O)(=O)O[C@@]12[C@@H](CO[Si](C)(C)C(C)(C)C)O[C@@H](n1cc(C)c(=O)n(C)c1=O)[C@@H]2O[Si](C)(C)C(C)(C)C | ≥ 3.2 | 10 | – | – | – | – | – | – | – | – | –
22 | 1100 | 1.3 | Cc1cn([C@@H]2O[C@H](CO[Si](C)(C)C(C)(C)C)[C@@]3(OS(=O)(=O)C=C3NC(=O)NCc3ccccc3)[C@H]2O[Si](C)(C)C(C)(C)C)c(=O)n(C)c1=O | 4 | 4.1 | – | – | – | – | – | – | – | – | –
23 | – | – | Nc1nc2c(ncn2COC(CO)CO)c(=O)[nH]1 [GANCICLOVIR] | – | – | – | 1.5 (≈ 5.88 µM) | 6 (≈ 23.5 µM) | 6.2 (≈ 24.3 µM) | 9.4 (≈ 36.8 µM) | 9.1 (≈ 35.7 µM) | 4.9 (≈ 19.2 µM) | 0.54 (≈ 2.12 µM) | 7.6 (≈ 29.8 µM)
24 | – | – | Nc1ncnc2c1ncn2CCOCP(=O)(O)O [ADEFOVIR] | – | – | – | 128 (≈ 469 µM) | 20 (≈ 73.2 µM) | 42 (≈ 154 µM) | 90 (≈ 329 µM) | 9.1 (≈ 33.3 µM) | 18 (≈ 65.9 µM) | 137 (≈ 501 µM) | 5.8 (≈ 21.2 µM)
25 | 4200 | 6.3 | Cc1cn([C@@H]2O[C@H](CO[Si](C(C)C)(C(C)C)C(C)C)[C@@]3(OS(=O)(=O)C=C3NC(=O)NC(=O)c3ccccc3)[C@H]2O[Si](C)(C)C(C)(C)C)c(=O)n(C)c1=O | ≥ 100 | > 100 | – | – | – | – | – | – | – | – | –
